Published values of several laboratories.
Protocols differ between the studies behind these lines.
MC4R: Melanocortin receptor 4 (MC4R, Homo sapiens, UniProt P32245)
BCHE: Cholinesterase (BCHE, Homo sapiens, UniProt P06276)
Oprk1: Kappa-type opioid receptor (Oprk1, Mus musculus, UniProt P33534)

`CCCC[C@H](NC(C)=O)C(=O)N[C@@H](C)C(=O)N[C@@H](Cc1c[nH]cn1)C(=O)N[C@@H](Cc1ccccc1)C(=O)N[C@@H](CCCNC(=N)N)C(=O)N[C@H](Cc1c[nH]c2ccccc12)C(=O)N[C@@H](CC(=O)O)C(=O)N[C@@H](CCCNC(=N)N)C(=O)N[C@@H](Cc1ccccc1)C(=O)N[C@@H](C(=O)N1CCC[C@@H]1C(N)=O)C(C)C` has an Emax of 100% (MC4R; cAMP, agonist; CHO-K1).
With `COc1cc(/C=C/C(=O)O)ccc1OCc1cn(CC(=O)Nc2ccc(C)cc2)nn1` the inhibition was 48.5% (BCHE; enzyme activity, inhibitor, Ellman; 40 µM).
With `[2H]c1c([2H])c([C@]2([2H])CCCN2C(=O)C(C)(C)Oc2ccc3cn[nH]c3c2)c([2H])c([2H])c1C([2H])([2H])[2H]` the remaining binding was 89% (Peripheral plasma membrane protein CASK (CASK, Homo sapiens, UniProt O14936); binding, competition with immobilised ligand; 1 µM).
The inhibition of `CC(C)CC(=O)OC[C@H]1O[C@@](C#N)(c2ccc3c(N)ncnn23)[C@H](O)[C@@H]1O` is reported as 6% (MC4R; cell-free assay; 20 µM).
`CC(C)[C@@H](CN1CCc2ccccc2C1)NC(=O)Cc1c[nH]c2ccccc12` has an inhibition of 89.1% (Oprk1; ligand displacement, radioligand; 10 µM).
For `COc1cc(/C=C/C(=O)O)ccc1OCc1cn(CC(=O)Nc2ccccc2C)nn1`, the inhibition was 44.6% (BCHE; enzyme activity, inhibitor, Ellman; 40 µM).
`Cc1c(CC(=O)N[C@@H](CN2CCc3ccccc3C2)C(C)C)cccc1[N+](=O)[O-]` gave an inhibition of 95.1% (Oprk1; ligand displacement, radioligand; 10 µM).
`CN1CCC[C@H]1c1cccnc1` has an inhibition of -4.76% (Muscarinic acetylcholine receptor M5 (CHRM5, Homo sapiens, UniProt P08912); ligand displacement; 50 µM).
For `CC(C)[C@@H](CN1CCc2ccccc2C1)NC(=O)c1cccc(-c2cccc(O)c2)c1`, the inhibition was 94.2% (Oprk1; ligand displacement, radioligand; 10 µM).
`COc1cc(/C=C/C(=O)O)ccc1OCc1cn(CC(=O)Nc2ccc(Cl)cc2)nn1` gave an inhibition of 22.2% (BCHE; enzyme activity, inhibitor, Ellman; 40 µM).
